Test results: ChEMBL document CHEMBL4396927, “Fluorescent Imidazo[1,5-a]pyridinium Salt for a Potential Cancer Therapy Agent” (ACS Med Chem Lett, 2019)
Active and inactive are the calls of the source. The rule behind the calls is not given here.

Experiments:
[1] = Drug localization in endosomes of human HeLa cells assessed as co-localization of compound with endosome at 2.5 x 10^-4 mol/L after 24 hrs in presence of endocytosis marker Alexa Fluor 594-conjugated dextran by fluorescence based inverted microscopic analysis; type: ADME, subcellular; conditions: 250 µM
Outline: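 HeLa cells were co-incubated with the salt and an endocytosis marker at 37 °C, 5% CO2, for 24 h. Imaging used bright field, cyan fluorescence through a WU filter and red marker fluorescence through a WIY filter, and the images were merged to assess colocalization.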

HeLa [2] = assay: Induction of mitochondrial depolarization in human HeLa cells assessed at 2.5 x 10^-4 mol/L preincubated for 24 hrs followed by irradiation with 365 nm UVA-LED for 30 mins by JC-1 staining based inverted microscopic analysis; type: functional, cell-based
Outline: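 Mitochondrial membrane potential was assessed by JC-1 in HeLa cells with or without the salt after UVA-LED irradiation for 0, 30 or 60 min. FCCP served as the depolarization positive control. Imaging used WIY and WU filters plus bright field.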

[3] = system: Enterobacteria phage phiX174; assay: Induction of DNA cleavage in supercoiled phiX174 RF I DNA assessed as DNA photo cleavage irradiated with 365 nm UVA-LED light in presence of DMSO measured up to 60 mins by RE-DYE based agarose gel electrophoresis method
Outline: (§1)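 Supercoiled ΦX174 RF I DNA in TE, with the salt in H2O, was irradiated with UVA-LED for 1, 10, 30, 60 or 180 min. A DNA-only irradiated control was included. Scavenger runs added 1.0 × 10–3 mol L–1 NaN3, KI, DMSO or t-BuOH with 60 min irradiation. Samples were resolved on 0.9% agarose in TAE (40 mmol L–1 Tris-acetate, 1 mmol L–1 EDTA, pH 8.0), and supercoiled (Form I) versus nicked circular (Form II) bands were scored.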

[4] = Drug localization in human HeLa cells mitochondria at 2.5 x 10^-4 mol/L incubated for 24 hrs by Mitotracker Red staining based inverted microscopic analysis; type: ADME; conditions: 250 µM
Outline: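 HeLa cells were stained with the salt and a mitochondrial marker, either without UVA-LED or with marker incubation after 30 min of UVA-LED irradiation. Overlap of cyan and red fluorescence was assessed.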

[5] = system: Enterobacteria phage phiX174; assay: Induction of DNA cleavage in supercoiled phiX174 RF I DNA assessed as formation of nicked circular DNA irradiated with 365 nm UVA-LED light under N2 condition measured up to 60 mins by RE-DYE based agarose gel electrophoresis method
[6] = system: Enterobacteria phage phiX174; assay: Induction of DNA cleavage in supercoiled phiX174 RF I DNA assessed as DNA photo cleavage irradiated with 365 nm UVA-LED light in presence of KI measured up to 60 mins by RE-DYE based agarose gel electrophoresis method; outline: as §1
[7] = system: Enterobacteria phage phiX174; assay: Induction of DNA cleavage in supercoiled phiX174 RF I DNA assessed as formation of nicked circular DNA in presence of UVA-LED irradiation with 365 nm light after 10 mins by RE-DYE based agarose gel electrophoresis method; outline: as §1
[8] = Drug distribution in human HeLa cells cytoplasm assessed as decrease in dot shaped cyan signals at 2.5 x 10^-4 mol/L after 24 hrs in presence of endocytosis marker Alexa Fluor 594-conjugated dextran followed by irradiation with 365 nm UVA-LED for 10 to 30 mins by fluorescence based inverted microscopic analysis; conditions: 250 µM
[9] = system: Enterobacteria phage phiX174; assay: Induction of DNA cleavage in supercoiled phiX174 RF I DNA assessed as DNA photo cleavage irradiated with 365 nm UVA-LED light in presence of t-BuOH measured up to 60 mins by RE-DYE based agarose gel electrophoresis method; outline: as §1
HeLa [10] = assay: Photocytotoxicity against human HeLa cells assessed as reduction in cell viability at 2.5 x 10^-4 mol/L preincubated for 24 hrs followed by irradiation with 365 nm UVA-LED light after 30 mins by CCK-8 assay; type: functional, cell-based
Outline: (§2)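 Salt-stained HeLa cells were irradiated with UVA-LED for 10, 30 or 60 min. Viability was read immediately after irradiation, or after a further 24 h at 37 °C in the dark. Irradiated cells without salt served as control.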

HeLa [11] = assay: Antiproliferative against human HeLa cells assessed as reduction in cell viability at 0.08 x 10^-4 mol/L to 1.25 x 10^-4 mol/L after 24 hrs by CCK-8 assay; type: functional, cell-based
Outline: (§3)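 HeLa viability was read by CCK-8 after 1 h (acute) or 24 h (subacute) incubation with a concentration series of the salt. The top concentration was 2.5 × 10–4 mol L–1, limited by water solubility. IC50 was estimated, not determined.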

[12] = system: Enterobacteria phage phiX174; assay: Induction of DNA cleavage in supercoiled phiX174 RF I DNA assessed as cleavage of supercoiled DNA in presence of UVA-LED irradiation with 365 nm light after 60 mins by RE-DYE based agarose gel electrophoresis method relative to control; outline: as §1
HeLa [13] = assay: Antiproliferative activity against human HeLa cells assessed as reduction in cell viability by measuring mitochondrial damage at 2.5 x 10^-4 mol/L preincubated for 24 hrs followed by irradiation with 365 nm UVA-LED light after 30 mins by inverted microscopic analysis; type: functional, cell-based
HeLa [14] = assay: Antiproliferative against human HeLa cells assessed as reduction in cell viability after 24 hrs by CCK-8 assay; type: functional, cell-based; outline: as §3
[15] = Drug distribution in human HeLa cell cytoplasm assessed as increase in hydroxyl radical at 2.5 x 10^-4 mol/L preincubated for 24 hrs followed by irradiation with 365 nm UVA-LED light measured at 5 mins interval for 30 mins by OxiORANGE stress marker based laser confocal microscopic analysis; type: ADME, subcellular; conditions: 0.5 h, 250 µM
Outline: (§4)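 Live HeLa cells, with or without the salt, were loaded with OxiORANGE (hydroxyl radical) or MitoROS 580 (superoxide) and imaged during UV irradiation for 30 min. Blue fluorescence was taken through a DAPI filter and red through a TRITC filter. Intensities were quantified at endosomal positions, in cytoplasm and for the red probe.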

HeLa [16] = assay: Induction of mitochondrial depolarization in human HeLa cells assessed at 2.5 x 10^-4 mol/L preincubated for 24 hrs followed by irradiation with 365 nm UVA-LED for 30 mins under hypoxic conditions by JC-1 staining based inverted microscopic analysis; type: functional, cell-based
Outline: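 The JC-1 mitochondrial membrane potential assay was run on salt-stained HeLa cells under UVA-LED irradiation in hypoxic conditions.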

HeLa [17] = assay: Photocytotoxicity against human HeLa cells assessed as reduction in cell viability at 2.5 x 10^-4 mol/L preincubated for 24 hrs followed by irradiation with 365 nm UVA-LED light after 10 mins by CCK-8 assay; type: functional, cell-based; outline: as §2
[18] = Drug distribution in human HeLa cells cytoplasm assessed as increase in super oxide anion level at 2.5 x 10^-4 mol/L preincubated for 24 hrs followed by irradiation with 365 nm UVA-LED light measured at 5 mins interval for 30 mins by MitoROS stress marker based laser confocal microscopic analysis; type: ADME, subcellular; conditions: 0.5 h, 250 µM; outline: as §4
[19] = system: Enterobacteria phage phiX174; assay: Induction of DNA cleavage in supercoiled phiX174 RF I DNA assessed as DNA photo cleavage irradiated with 365 nm UVA-LED light in presence of NaN3 measured up to 60 mins by RE-DYE based agarose gel electrophoresis method; outline: as §1
HeLa [20] = assay: Photocytotoxicity against human HeLa cells assessed as reduction in cell viability at 2.5 x 10^-4 mol/L preincubated for 24 hrs followed by irradiation with 365 nm UVA-LED light after 60 mins by CCK-8 assay; type: functional, cell-based; outline: as §2
HeLa [21] = assay: Photocytotoxicity against human HeLa cells assessed as reduction in cell viability at 2.5 x 10^-4 mol/L preincubated for 24 hrs followed by irradiation with 365 nm UVA-LED light for 60 mins and measured after 24 hrs by CCK-8 assay; type: functional, cell-based; outline: as §2
HeLa [22] = assay: Antiproliferative against human HeLa cells assessed as reduction in cell viability at 2.5 x 10^-4 mol/L after 24 hrs by CCK-8 assay; type: functional, cell-based; outline: as §3

Drug uptake [1]: Active
Activity [3]: Active
Drug uptake [4]: Not Active
Activity [5]: Active
Activity [6]: Active
Activity [7]: Active
Drug uptake [8]: Active
Activity [9]: Active
Activity [12]: 100%
IC50 (HeLa [14]): Nd(Insoluble)
Drug uptake [15]: Active
Drug uptake [18]: Active
Activity [19]: Active
SMILES: C[n+]1c(-c2ccccc2)c2ccccn2c1-c1n2ccccc2c(-c2ccccc2)[n+]1C.[I-].[I-]
Activity (HeLa [2]): Active
Activity (HeLa [10]): Active
Activity (HeLa [11]): inactive
Activity (HeLa [13]): Active
Activity (HeLa [16]): inactive
Activity (HeLa [17]): inactive
Activity (HeLa [20]): Active
Activity (HeLa [21]): Active
Activity (HeLa [22]): Active
